Results on 25 compounds are retold here after ChEMBL document CHEMBL4190209, “Terpenoids from Euphorbia soongarica and Their Multidrug Resistance Reversal Activity” (J Nat Prod, 2017).

The test system of assay [1] is KB. Briefly: Cytotoxicity against human KB cells assessed as growth inhibition after 72 hrs by MTT assay. It counts as functional, cell-based.
Assay [2] can be described thus: Cytotoxicity against human KBv200 cells assessed as growth inhibition after 72 hrs by MTT assay. It counts as functional, cell-based. Particulars: KBv200, 72 h.
The species named for assay [3] is Homo sapiens. Briefly: Inhibition of P-gp in human KBv200 cells assessed as increase in intracellular rhodamine123 accumulation by measuring fluorescence activity ratio at 10 uM incubated for 4 hrs followed by rhodamine123 addition measured after 1 hr by flow cytometry. It counts as cell-based. A digest of the protocol:
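KBv200 cells were plated at 1.5 × 10^5/mL and left overnight. Compounds were added at 10 μM in DMSO, with verapamil as reference, for 4 h at 37 °C, 5% CO2. Rho123 at 10 μM was then added for 1 h. Cells were washed twice, resuspended in ice-cold PBS and analysed by flow cytometry. FAR = (F treated − F DMSO control)/(F untreated − F DMSO control).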

Assay [4] is filed under the species Homo sapiens. Briefly: Inhibition of P-gp in human KBv200 cells assessed as potentiation of navelbine-induced cytotoxicity by measuring reduction in navelbine IC50 at 10 uM after 72 hrs by MTT assay relative to control. Type of assay: cell-based. In outline: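 KBv200 cells were seeded at 2500 cells/well for 12 h. Navelbine was added at 0.003–30 μM (0.003, 0.01, 0.03, 0.1, 0.3, 1, 3, 10, 30), alone or with modulator at 1, 3 or 10 μM, or with verapamil at 10 μM. Incubation was 72 h, followed by MTT read at A570. Navelbine IC50 came from percent growth inhibition. Reversal fold = IC50 of navelbine alone / IC50 of the combination.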

pIC50: −log10 of the molar value.

As for `CC(=O)[C@@H]1CC[C@]2(C)C3=C(CC[C@@]12C)[C@@]1(C)CC[C@H](O)C(C)(C)[C@@H]1CC3=O`, the pIC50 in assay [1] and in assay [2] was under 4.52 throughout. For the same compound, in assay [3], the Ratio was found to be 0.98.

Consider `C[C@H]1CC2=C([C@H]1O)[C@@H](O)[C@]1(C)CC[C@H]3[C@@H]([C@@H](OC(=O)c4ccccc4)[C@]1(C)C2=O)C3(C)C`, for which the pIC50 in assay [1] was 4.87; in assay [2], 4.79. Also, in assay [3], the Ratio stood at 1.79.

With `CC(=O)O[C@H]1C(=O)[C@@]2(C)[C@H]([C@H](OC(=O)c3ccccc3)[C@]3(O)C[C@H](OC(=O)[C@H](O)[C@@H](NC(=O)c4ccccc4)c4ccccc4)C(C)=C1C3(C)C)[C@]1(OC(C)=O)CO[C@@H]1C[C@@H]2O` [PACLITAXEL], the figures for the pIC50 in assay [1] and in assay [2] were 8.44 and 5.67, respectively.

As to `CC(=O)O[C@]12C[C@H](C)[C@H](O)[C@@H]1/C=C(\C)CC[C@H]1[C@@H](/C=C(\C)C2=O)C1(C)C` [JOLKINOL D], the pIC50 in assay [1] is 4.59; in assay [2], 4.70. In addition, the Ratio in assay [3] stood at 0.66.

For the compound `CC1=C2C=C3CC[C@@H]4C(C)(C)C(=O)CC[C@@]4(C)[C@@H]3C[C@H]2OC1=O` [HELIOSCOPINOLIDE E], the pIC50 is 4.65 in assay [1] and under 4.52 in assay [2]. In addition, the Ratio in assay [3] was determined as 0.45.

Consider `CC(=O)CC/C(=C/C1=C(C)CCC1=O)C(C)C` [LITSEACHROMOLAEVANE B], for which the negative logarithm of the IC50 (pIC50) in assay [1] and in assay [2] was under 4.52 throughout. In addition, in assay [3], the Ratio was 0.4.

Consider `C[C@H]1C[C@]2(OC(=O)/C=C/c3ccccc3)C(=O)[C@@]3(C)[C@@H]4[C@@H](O)C(C)(C)[C@H]4CC[C@@]3(C)[C@H](O)[C@H]2[C@H]1O`, for which the negative-log IC50 (pIC50) was 4.96 in assay [1] and 4.97 in assay [2]. In assay [3], the Ratio came out at 1.47.

As for `C[C@H]1C[C@]2(OC(=O)c3ccccc3)C(=O)[C@@]3(C)[C@@H]4[C@@H](O)C(C)(C)[C@H]4CC[C@@]3(C)[C@H](O)[C@H]2[C@H]1O`, the results for the pIC50 in assay [1] and in assay [2] were 4.70 and under 4.52, respectively. For the same compound, the Ratio in assay [3] was 0.63.

Take `C[C@H]1C[C@]2(OC(=O)/C=C/c3ccccc3)C(=O)/C(CO)=C/[C@@H]3[C@H](CC[C@@]4(C)O[C@H]4[C@H]2[C@H]1O)C3(C)C`: the negative logarithm of the IC50 (pIC50) in assay [1] and in assay [2] was under 4.52 throughout. For the same compound, in assay [3], the Ratio amounted to 0.35.

Turning to `CC1=C2C=C3CC[C@@H]4C(C)(C)[C@@H](O)CC[C@@]4(C)[C@@H]3C[C@H]2OC1=O` [HELIOSCOPINOLIDE B], the values for the pIC50 in assay [1] and in assay [2] were 4.68 and under 4.52, respectively. Further, the Ratio in assay [3] came to 0.49.

Regarding `C=C1CC[C@H]2[C@@H]([C@@H]3[C@@H]1C1=C(C[C@H](C)C1=O)[C@@H](O)[C@@]3(C)O)C2(C)C`, the negative logarithm of the IC50 (pIC50) in assay [1] and in assay [2] was under 4.52 in each case. Besides, the Ratio in assay [3] was 0.76.

For the compound `C/C1=C/C[C@H]2[C@@H](/C=C(\C)C(=O)[C@@]3(OC(=O)c4ccccc4)C[C@H](C)[C@H](O)[C@@H]3[C@H]1O)C2(C)C`, the negative logarithm of the IC50 (pIC50) in assay [1] is 4.56; in assay [2] it was under 4.52. Moreover, the Ratio in assay [3] is 1.13.

For the compound `C/C1=C\[C@@H]2[C@H](CC[C@@]3(C)O[C@@H]3[C@H]3[C@@H](O)[C@@H](C)C[C@]3(OC(=O)/C=C/c3ccccc3)C1=O)C2(C)C` [JOLKINOL B], the pIC50 in assay [1] was 4.70; in assay [2] it was 4.74. The Ratio in assay [3] was found to be 3.61.

`C/C1=C\[C@@H]2[C@H](CC[C@@]3(C)O[C@@H]3[C@H]3[C@@H](O)[C@@H](C)C[C@]3(OC(=O)c3ccccc3)C1=O)C2(C)C` [LATILAGASCENE F]: the pIC50 in assay [1] and in assay [2] was under 4.52 in each case. The Ratio in assay [3] was 1.3.

As to `C=C1CC[C@H]2[C@@H](/C=C(\C)C(=O)[C@@]3(OC(C)=O)C[C@H](C)[C@H](O)[C@@H]3[C@H]1O)C2(C)C`, the pIC50 in assay [1] and in assay [2] was under 4.52 throughout. Also, in assay [3], the Ratio amounted to 0.7.

Regarding `CC(=O)/C=C/C[C@@H](C)[C@@H]1CC[C@]2(C)C3=C(CC[C@@]12C)[C@@]1(C)CC[C@H](O)C(C)(C)[C@@H]1CC3=O`, the pIC50 is 4.66 in assay [1] and 4.64 in assay [2]. In addition, the Ratio in assay [3] worked out at 1.3.

On to `COc1ccc(CCN(C)CCCC(C#N)(c2ccc(OC)c(OC)c2)C(C)C)cc1OC` (stereo not drawn), for which the Ratio in assay [3] was determined as 2.25. Moreover, the fold change (FC) in assay [4] turned out to be 259.

In the case of `CC(=O)N[C@@H]1[C@@H]2[C@H](CC[C@@]3(C)[C@H](O)[C@H]4[C@@H](OC(=O)/C=C/c5ccccc5)[C@@H](C)C[C@]4(O)C(=O)[C@@]13C)C2(C)C`, the pIC50 in assay [1] and in assay [2] was under 4.52 throughout. Moreover, the Ratio in assay [3] came out at 1.51.

As for `CC1(C)CC[C@]2(C)CC(=O)[C@]3(C)C4=C(CC[C@@]3(C)[C@@H]2C1)[C@@]1(C)CC[C@H](O)C(C)(C)[C@@H]1CC4=O`, the pIC50 in assay [1] is 4.99; in assay [2], 4.92. In addition, the Ratio in assay [3] was found to be 0.95.

On to `C[C@@H]1C[C@]2(O)C(=O)[C@@]3(C)[C@H](OC(=O)c4ccccc4)[C@@H]4[C@H](CC[C@@]3(C)[C@H](O)[C@H]2[C@H]1O)C4(C)C`, for which the results for the negative-log IC50 (pIC50) in assay [1] and in assay [2] were under 4.52 and 4.53, respectively. Besides, in assay [3], the Ratio is 0.94.

For the compound `C/C1=C\[C@@H]2[C@H](C[C@@H](O)/C(C)=C/[C@H]3[C@@H](OC(=O)c4ccccc4)[C@@H](C)C[C@]3(O)C1=O)C2(C)C`, the figures for the pIC50 in assay [1] and in assay [2] were 4.67 and 4.69, respectively. In assay [3], the Ratio amounted to 0.43.

On to `C[C@H]1C[C@]2(O)C(=O)[C@@]3(C)[C@H](OC(=O)c4ccccc4)[C@@H]4[C@H](CC[C@@]3(C)[C@H](O)[C@H]2[C@H]1O)C4(C)C`, for which the results for the negative-log IC50 (pIC50) in assay [1] and in assay [2] were 4.58 and 4.54, respectively. In addition, the Ratio in assay [3] was found to be 0.97.

For `C/C1=C\[C@@H]2[C@H](C[C@@H](O)[C@@]3(C)O[C@@H]3[C@H]3[C@@H](OC(=O)c4ccccc4)[C@@H](C)C[C@]3(O)C1=O)C2(C)C`, the negative-log IC50 (pIC50) in assay [1] and in assay [2] was under 4.52 each time. The Ratio in assay [3] worked out at 0.44.

With `C[C@H](/C=C/C=O)[C@@H]1CC[C@]2(C)C3=C(CC[C@@]12C)[C@@]1(C)CC[C@H](O)C(C)(C)[C@@H]1CC3=O`, the pIC50 in assay [1] and in assay [2] was under 4.52 in each case. The Ratio in assay [3] turned out to be 1.25.

In the case of `CC(=O)O[C@]12C[C@H](C)[C@H](O)[C@@H]1[C@@H](O)/C(C)=C/C[C@H]1[C@@H](/C=C(\C)C2=O)C1(C)C`, the negative-log IC50 (pIC50) in assay [1] and in assay [2] was under 4.52 in each case. Also, in assay [3], the Ratio stood at 1.27.
